Results published in ChEMBL document CHEMBL1157946, “Sesquiterpene lactones as allelochemicals” (J Nat Prod, 2006).
Calls of active or inactive are those of the source. The rule behind the calls is not given here.

Legend:
Triticum aestivum [1] = assay: Growth inhibition of Triticum aestivum L. cv. Duro at 1 mM after 24 hrs by coleoptile assay; type: functional, organism-based
Procedure, shortened: (§1)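 Etiolated wheat coleoptile sections (apical 2 mm discarded, next 4 mm used; cut under green safelight), tested at 10^-3 to 10^-6 M from DMSO stock (max 0.1% DMSO final) in phosphate–citrate buffer pH 5.6 with 2% sucrose. Five sections per tube, three tubes per dilution, duplicated. Tubes rotated at 0.25 rpm, 24 h, 22 °C, dark. Lengths from digitized images. Reported as % difference from parallel control; Welch's test.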

Triticum aestivum [2] = assay: Growth inhibition of Triticum aestivum L. cv. Duro after 24 hrs by coleoptile assay; type: functional, organism-based; procedure, shortened: as §1
Triticum aestivum [3] = assay: Growth inhibition of Triticum aestivum L. cv. Duro at 1 uM after 24 hrs by coleoptile assay; type: functional; procedure, shortened: as §1
Lactuca sativa [4] = assay: Phytotoxicity against Lactuca sativa L. assessed as inhibition of root growth at 0.5 mM to 50 uM relative to control; type: functional, organism-based
Procedure, shortened: (§2)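 Seeds on filter paper in Petri dishes with 10^-2 M MES buffer, pH 6.0. Test concentrations 5×10^-4, 10^-4, 5×10^-5 and 10^-5 M, made by diluting DMSO solutions at 5 μL/mL buffer. Dishes sealed and kept at 25 °C in the dark: lettuce and tomato 5 days, onion 7 days. Plants frozen at -10 °C for 24 h before measurement. Root and shoot length recorded automatically and compared with buffer/DMSO control.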

Lactuca sativa [5] = assay: Phytotoxicity against Lactuca sativa L. assessed as inhibition of shoot growth at 0.5 mM to 50 uM relative to control; type: functional, organism-based; procedure, shortened: as §2
Solanum lycopersicum [6] = assay: Phytotoxicity against Lycopersicon esculentum Will assessed as inhibition of root growth at 0.5 mM to 50 uM relative to control; type: functional; procedure, shortened: as §2
Solanum lycopersicum [7] = assay: Phytotoxicity against Lycopersicon esculentum Will assessed as inhibition of shoot development at 0.5 mM relative to control; type: functional; procedure, shortened: as §2
Allium cepa [8] = assay: Phytotoxicity against Allium cepa assessed as inhibition of root growth at 0.5 mM relative to control; type: functional; procedure, shortened: as §2
Allium cepa [9] = assay: Phytotoxicity against Allium cepa assessed as inhibition of shoot growth at 0.5 mM relative to control; type: functional; procedure, shortened: as §2
Triticum aestivum [10] = assay: Growth stimulation of Triticum aestivum L. cv. Duro at <1 mM after 24 hrs by coleoptile assay; type: functional, organism-based; procedure, shortened: as §1

Molecule C=C1C(=O)O[C@@H]2[C@H]3C(CO)=CC[C@H]3C(=C)CC[C@@H]12 [ANNUOLIDE A] has an inhibition at 1000 µM (Triticum aestivum [1]) of 90%, an IC50 (Triticum aestivum [2]; Triticum aestivum, 24 h) of 370 µM and an inhibition at 1 µM (Triticum aestivum [3]) of 35%.

In the case of C=C1C(=O)O[C@H]2[C@H]1[C@H](OC(=O)/C(C)=C\C)C[C@]1(C)C=CC(=O)C(=C)[C@H]2O1 [HELIVYPOLIDE F], the Activity (Triticum aestivum [1]) is reported as “Active”, the Activity (Lactuca sativa [4]) is reported as “Active” and the Activity (Lactuca sativa [5]) is reported as “Active”. The “inhibition (INH)” value (Solanum lycopersicum [6]) was 32%, the inhibition at 500 µM (Solanum lycopersicum [7]) was 20% and the inhibition at 500 µM (Allium cepa [8]) was 54%. It also gave an inhibition at 500 µM (Allium cepa [9]) of 20%.

C=C1C(=O)O[C@H]2[C@H]1[C@H](OC(=O)/C(C)=C\C)C[C@@]1(C)[C@H](O)C[C@H](O)C(=C)[C@@H]21 was tested, and the Activity (Triticum aestivum [10]) was “Active”.

C=C1C(=O)O[C@@H]2[C@H]3C(C)=CC[C@H]3[C@](C)(O)C[C@@H](OC(=O)/C(C)=C\C)[C@@H]12 showed an IC50 (Triticum aestivum [1]) of 150 µM and an inhibition at 1000 µM (Triticum aestivum [1]) of 98%.

For C=C1C(=O)O[C@@H]2[C@H]3C(C)=C[C@H](O)[C@H]3[C@](C)(O)C[C@@H](OC(=O)/C(C)=C\C)[C@@H]12 [ANNUOLIDE H], the “inhibition (INH)” value (Triticum aestivum [2]) was 82%.

Work on C=C1C(=O)O[C@@H]2/C=C(/CO)[C@@]3(O)CC[C@@](C)(C[C@@H](OC(=O)/C(C)=C\C)[C@@H]12)O3 [NIVEUSIN B] yielded an inhibition at 1000 µM (Triticum aestivum [1]) of 92% and an inhibition at 500 µM (Solanum lycopersicum [7]) of 20%.

In the case of C=C1C(=O)O[C@H]2/C=C(/CO)C(=O)/C=C/[C@@](C)(O)C[C@@H](OC(=O)/C(C)=C\C)[C@@H]12, the Activity (Lactuca sativa [4]) is reported as “Active”, the Activity (Lactuca sativa [5]) is reported as “Active” and the inhibition at 500 µM (Solanum lycopersicum [7]) is reported as 20%. For the same molecule, the inhibition at 500 µM (Allium cepa [8]) was 54%.
